According to ChEMBL document CHEMBL1136016, “Synthesis, biological activity, and molecular modeling investigation of new pyrazolo[4,3-e]-1,2,4-triazolo[1,5-c]pyrimidine derivatives as human A(3) adenosine receptor antagonists” (J Med Chem, 2002):

Tests used:
[1] = target: Adenosine receptors; A2b & A3 (Homo sapiens) (UniProt P29275+P0DMS8); experiment: Selectivity ratio (h2B/hA3); format: protein assay
Adenosine receptor A2a [2] = target: T1, Adenosine receptor A2a (Homo sapiens, UniProt P29274); experiment: Displacement of [3H]SCH-58261 from human Adenosine A2A receptor expressed in HEK293 cells; range 114-179; format: cell-based
[3] = target: Adenosine receptors; A1 & A3 (Homo sapiens) (UniProt P30542+P0DMS8); experiment: Selectivity ratio (hA1/hA3); format: protein assay
Adenosine receptor A2b [4] = target: T2, Adenosine receptor A2b (Homo sapiens, UniProt P29275); experiment: Displacement of [3H]-DPCPX from human Adenosine A2B receptor expressed in HEK293 cells; range 91-148; format: cell-based
T2 sequence (P29275 whole entry): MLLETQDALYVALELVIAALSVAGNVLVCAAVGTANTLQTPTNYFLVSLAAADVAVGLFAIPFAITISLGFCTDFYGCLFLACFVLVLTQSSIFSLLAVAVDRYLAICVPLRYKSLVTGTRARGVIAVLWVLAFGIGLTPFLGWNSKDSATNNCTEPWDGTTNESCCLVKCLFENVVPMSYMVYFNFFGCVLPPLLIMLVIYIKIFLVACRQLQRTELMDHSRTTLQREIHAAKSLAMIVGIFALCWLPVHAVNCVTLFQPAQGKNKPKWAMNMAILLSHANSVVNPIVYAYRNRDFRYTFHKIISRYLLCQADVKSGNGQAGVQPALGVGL
Method in brief: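 Competition binding on membranes of HEK-293 cells carrying recombinant human A2B receptor. Incubation 60 min at 25 °C in 50 mM Tris HCl pH 7.4 with 10 mM MgCl2, 1 mM EDTA, 0.1 mM benzamidine and 2 IU/mL adenosine deaminase. Radioligand 40 nM [3H]DPCPX, at least six to eight test concentrations. NECA defined nonspecific binding. Bound ligand separated on glass-fibre filters and counted; n = 3-6.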

Adenosine receptor A1 [5] = target: T3, Adenosine receptor A1 (Homo sapiens, UniProt P30542); experiment: Displacement of [3H]DPCPX from human Adenosine A1 receptor expressed in CHO cells; range 324-475; format: cell-based
T3 sequence (P30542 whole entry): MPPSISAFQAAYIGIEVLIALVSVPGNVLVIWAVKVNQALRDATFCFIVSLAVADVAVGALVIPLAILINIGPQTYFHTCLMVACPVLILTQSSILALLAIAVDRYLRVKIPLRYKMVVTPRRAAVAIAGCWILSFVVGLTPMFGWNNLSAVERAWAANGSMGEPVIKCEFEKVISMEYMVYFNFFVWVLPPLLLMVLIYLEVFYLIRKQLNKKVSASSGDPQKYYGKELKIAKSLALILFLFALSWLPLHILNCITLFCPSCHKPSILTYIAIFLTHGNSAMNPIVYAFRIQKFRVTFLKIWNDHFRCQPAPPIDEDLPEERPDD

Adenosine receptor A3 [6] = target: T4, Adenosine receptor A3 (Homo sapiens, UniProt P0DMS8); experiment: Displacement of [3H]MRE3008-F20 from human Adenosine A3 receptor expressed in HEK cells; range 3.05-3.78; format: cell-based, HEK293
T4 sequence (P0DMS8 whole entry): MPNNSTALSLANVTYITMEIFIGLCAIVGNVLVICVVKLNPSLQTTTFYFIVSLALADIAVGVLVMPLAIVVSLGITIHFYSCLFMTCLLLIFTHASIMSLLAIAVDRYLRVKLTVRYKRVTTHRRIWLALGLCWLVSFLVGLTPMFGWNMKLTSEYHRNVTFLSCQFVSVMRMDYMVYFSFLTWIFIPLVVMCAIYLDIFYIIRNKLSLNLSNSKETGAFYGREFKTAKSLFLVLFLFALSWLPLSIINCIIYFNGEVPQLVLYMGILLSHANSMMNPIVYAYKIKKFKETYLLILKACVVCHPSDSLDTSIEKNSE

Adenosine receptor A3 [7] = target: T4, Adenosine receptor A3; experiment: Inhibition of IB-MECA agonist-mediated cAMP production in CHO cell membranes expressing human Adenosine A3 receptor; range 15-44; format: functional, cell-based
Method in brief: (§1)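 Human A3-CHO membranes (in 50 mM Tris HCl, 10 mM MgCl2, 1 mM EDTA, pH 7.4) were preincubated for 10 min at 37 °C with 5 µM GTP, 0.5 mM Ro 20-1724 and 2.0 IU/mL adenosine deaminase. IB-MECA (100 nM) or antagonist was then added with 1 mM ATP and forskolin for 10 min. The reaction was stopped by 2 min boiling. cAMP was measured by [3H]cAMP competitive protein binding using beef adrenal binding protein, 150 min at 4 °C.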

Adenosine receptor A1 [8] = target: T3, Adenosine receptor A1; experiment: Displacement of [3H]DPCPX from human Adenosine A1 receptor expressed in CHO cells; range 436-810; format: cell-based
Method in brief: (§2)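 Human recombinant A1 receptor in CHO cell membranes, resuspended in 50 mM Tris HCl pH 7.4. Displacement run 120 min at 25 °C with 1 nM [3H]DPCPX, 50 µg protein per assay, and at least six to eight test concentrations. Nonspecific binding defined with CHA. Bound and free separated on glass-fiber filters; filter radioactivity counted. n = 3-6.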

Adenosine receptor A3 [9] = target: T4, Adenosine receptor A3; experiment: Inhibition of IB-MECA agonist-mediated cAMP production in CHO cell membranes expressing human Adenosine A3 receptor; range 130-279; format: functional, cell-based
Adenosine receptor A2a [10] = target: T1, Adenosine receptor A2a; experiment: Displacement of [3H]SCH-58261 from human Adenosine A2A receptor expressed in HEK293 cells; format: cell-based
Adenosine receptor A3 [11] = target: T4, Adenosine receptor A3; experiment: Displacement of [3H]MRE3008-F20 from human Adenosine A3 receptor expressed in HEK cells; range 19-34; format: cell-based, HEK293
Adenosine receptor A2b [12] = target: T2, Adenosine receptor A2b; experiment: Displacement of [3H]DPCPX binding at human Adenosine A2B receptor expressed in HEK293 cells; format: cell-based
Method in brief: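 Membranes from HEK-293 cells with human recombinant A2B receptor. Incubation 60 min at 25 °C in 50 mM Tris HCl, 10 mM MgCl2, 1 mM EDTA, 0.1 mM benzamidine, pH 7.4, with 2 IU/mL adenosine deaminase and 40 nM [3H]DPCPX. At least six to eight test concentrations. Nonspecific binding defined with NECA. n = 3-6.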

Adenosine receptor A2a [13] = target: T1, Adenosine receptor A2a; experiment: Displacement of [3H]SCH-58261 from human Adenosine A2A receptor expressed in CHO cells; format: cell-based
Method in brief: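 Membranes from CHO cells expressing the human receptor (50 µg protein) with [3H]SCH58261 and six to eight competitor concentrations. Incubated 60 min at 25 °C. Nonspecific binding was set with NECA.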

Adenosine receptor A3 [14] = target: T4, Adenosine receptor A3; experiment: biochemical
Adenosine receptor A1 [15] = target: T3, Adenosine receptor A1; experiment: Displacement of [3H]DPCPX from human Adenosine A1 receptor expressed in CHO cells; format: cell-based; method in brief: as §2
Adenosine receptor A2b [16] = target: T2, Adenosine receptor A2b; experiment: Displacement of [3H]DPCPX from human Adenosine A2B receptor expressed in HEK293 cells (95% confidence limits); format: cell-based
Method in brief: (§3)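 HEK-293 membranes expressing the human receptor were incubated 60 min at 25 °C. Six to eight test concentrations were used. Nonspecific binding was set with NECA. n = 3-6.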

Adenosine receptor A2a [17] = target: T1, Adenosine receptor A2a; experiment: Displacement of [3H]SCH-58261 from human Adenosine A2A receptor expressed in HEK293 cells; range 36-70; format: cell-based
Adenosine receptor A3 [18] = target: T4, Adenosine receptor A3; experiment: biochemical; remark: listed apart in the source
Adenosine receptor A2b [19] = target: T2, Adenosine receptor A2b; experiment: Displacement of [3H]-DPCPX from human Adenosine A2B receptor expressed in HEK293 cells; range 107-172; format: cell-based; method in brief: as §3
Adenosine receptor A1 [20] = target: T3, Adenosine receptor A1; experiment: Displacement of [3H]DPCPX from human Adenosine A1 receptor expressed in CHO cells; range 253-401; format: cell-based; method in brief: as §2
Adenosine receptor A3 [21] = target: T4, Adenosine receptor A3; experiment: Displacement of […] from human Adenosine A3 receptor expressed in CHO cells; format: cell-based
Method in brief: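 Membranes of CHO cells stably expressing human A3 receptor (50 µg protein/assay), incubated in duplicate with 1 nM [3H]MRE3008-F20 in 50 mM Tris HCl, 10 mM MgCl2 (pH 7.4) and six to eight ligand concentrations, 120 min at 4 °C. Nonspecific binding was set with 1 µM MRE3008-F20. Separation was by GF/B filtration and scintillation counting; n = 3-6.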

Adenosine receptor A3 [22] = target: T4, Adenosine receptor A3; experiment: Inhibition of IB-MECA agonist-mediated cAMP production in membranes of CHO cells expressing human Adenosine A3 receptor; format: functional, cell-based; method in brief: as §1

T1 sequence (P29274 whole entry): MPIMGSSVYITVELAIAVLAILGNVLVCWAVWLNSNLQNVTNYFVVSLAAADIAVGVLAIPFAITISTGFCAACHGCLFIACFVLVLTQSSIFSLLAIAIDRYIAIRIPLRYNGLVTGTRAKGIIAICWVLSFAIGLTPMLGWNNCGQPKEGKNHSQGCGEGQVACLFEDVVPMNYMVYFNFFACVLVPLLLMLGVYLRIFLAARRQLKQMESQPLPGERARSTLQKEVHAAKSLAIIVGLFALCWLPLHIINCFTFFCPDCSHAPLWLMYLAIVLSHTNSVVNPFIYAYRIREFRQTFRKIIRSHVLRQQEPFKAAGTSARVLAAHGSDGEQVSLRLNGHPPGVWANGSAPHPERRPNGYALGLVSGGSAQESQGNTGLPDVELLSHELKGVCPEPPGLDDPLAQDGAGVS

SMILES	Ratio [1]	Ratio [3]	Ki (Adenosine receptor A2b [12]) [µM]	Ki (Adenosine receptor A2a [13]) [µM]	Ki (Adenosine receptor A1 [15]) [µM]	other results
Cn1cc2c(nc(NC(=O)Nc3ccc(Cl)c(Cl)c3)n3nc(-c4ccco4)nc23)n1	34	115	–	–	–	Ki (Adenosine receptor A2a [2]): 0.143 µM; Ki (Adenosine receptor A2b [4]): 0.116 µM; Ki (Adenosine receptor A1 [5]): 0.392 µM; Ki (Adenosine receptor A3 [6]): 0.0034 µM; IC50 (Adenosine receptor A3 [7]): 0.026 µM
Cn1cc2c(nc(NC(=O)Nc3ccc(S(=O)(=O)O)cc3)n3nc(-c4ccco4)nc23)n1	> 400	> 400	> 10	–	–	Ki (Adenosine receptor A1 [8]): > 10 µM; IC50 (Adenosine receptor A3 [9]): 0.19 µM; Ki (Adenosine receptor A2a [10]): 0.594 µM; Ki (Adenosine receptor A3 [11]): 0.025 µM
CCn1cc2c(nc(NC(=O)Cc3ccccc3)n3nc(-c4ccco4)nc23)n1	156	693	–	0.335	0.714	Ki (Adenosine receptor A3 [14]): 0.00103 µM; Ki (Adenosine receptor A2b [16]): 0.161 µM
O=C(Nc1cccc(Cl)c1)Nc1nc2ccc(Cl)cc2c2nc(-c3ccco3)nn12	157	54	–	–	–	–
Cn1cc2c(nc(NC(=O)Nc3cccc(Cl)c3)n3nc(-c4ccco4)nc23)n1	512	875	–	–	–	–
COc1ccc(NC(=O)Nc2nc3nn(C)cc3c3nc(-c4ccco4)nn23)cc1	1300	5480	–	–	–	–

Second part, led by results:

Ratio [1]	Ratio [3]	Ki (Adenosine receptor A2b [12]) [µM]	Ki (Adenosine receptor A2a [13]) [µM]	Ki (Adenosine receptor A1 [15]) [µM]	SMILES	other results
62.6	33	–	–	–	CCCn1cc2c(nc(NC(=O)Nc3cccc(Cl)c3)n3nc(-c4ccco4)nc23)n1	–
170	398	–	–	–	CCCCn1cc2c(nc(NC(=O)Nc3ccc(F)cc3)n3nc(-c4ccco4)nc23)n1	Ki (Adenosine receptor A2a [17]): 0.05 µM; Ki (Adenosine receptor A3 [18]): 0.0008 µM; Ki (Adenosine receptor A2b [19]): 0.136 µM; Ki (Adenosine receptor A1 [20]): 0.318 µM
419	2590	0.18	0.695	1.11	Cn1cc2c(nc(NC(=O)Nc3ccc([N+](=O)[O-])cc3)n3nc(-c4ccco4)nc23)n1	Ki (Adenosine receptor A3 [21]): 0.00043 µM; IC50 (Adenosine receptor A3 [22]): 0.0055 µM
96	1060	0.052	0.503	0.584	CCCCn1cc2c(nc(NC(=O)Nc3ccc([N+](=O)[O-])cc3)n3nc(-c4ccco4)nc23)n1	Ki (Adenosine receptor A3 [21]): 0.00055 µM
